Laboratory results from ChEMBL document CHEMBL4513216, “Probing the Open Global Health Chemical Diversity Library for Multistage-Active Starting Points for Next-Generation Antimalarials” (ACS Infect Dis, 2020).

Test: Toxicity liver stage against HepG2, at 10uM
Type: cell-based
Set-up: test concentration 10 uM, cell line HepG2-A16-CD81EGFP
Conditions: human, HepG2-A16-CD81EGFP cells; read-out: INHIBITION
Outline: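 Uninfected HepG2-A16-CD81EGFP cells, 3 × 10^3 per well, 1536-well, plated on prespotted compound at 10 μM final, parasite-free screening media added to match infected plates; puromycin 10 μM positive, DMSO 0.5% negative; run in parallel with 48 h PbLuc assay at 37 °C, 5% CO2; viability by CellTiter-Glo luminescence, normalized to controls.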

SMILES | cytotoxicity at 10 µM
c1ccc2oc(C3CCN(Cc4ncon4)CC3)nc2c1 | 2.56%
COCCN1C[C@H]2CN(C(=O)C3CC3)CCN2C1=O | 7.37%
O=C(c1cccs1)N1CCN(Cc2cc(=O)c3ccccc3[nH]2)CC1 | -2.93%
Cc1nn(-c2ccccc2Cl)c(C)c1CCC(=O)O | 4.68%
O=C(NCCn1cccc1)C(c1ccccc1)N1CCCC1 (stereo not given) | -0.288%
CC(C)(C)C(=O)CN1CCc2ccccc2NCCC1=O | -104%
CC1=Nc2c(c(=O)[nH]n2C2CCCC2)C(c2ccc(O)cc2)S1 (stereo not given) | -3.39%
CCc1cnc2c(c1Nc1ccccc1OC)c(=O)n(C)c(=O)n2C | 6.87%
O=C(Cn1c(=O)oc2ccccc21)N1Cc2cncnc2C1 | -0.0603%
CN1CCN(C(=O)c2ncn3c2CNS(=O)(=O)c2ccccc2-3)CC1 | 4.5%
O=C(N1CCCC1)N1CCC2(CC(=O)N(c3ccc4c(c3)OCO4)C2)C1 (stereo not given) | 9.79%
O=C([C@H]1CCCO1)N1CCN(Cc2cccnc2)c2ncccc2C1 | 13.2%
Cc1ccc(N2CCCc3sc(C(=O)NCC4CCCO4)nc32)nn1 (stereo not given) | -1.19%
CN(C)C(=O)[C@@H]1CCO[C@@H]2CCN(c3ncccn3)C[C@H]21 | 6.65%
NC(=O)N1CC[C@@H]2O[C@@H](COCC(=O)N3CCCC3)CC[C@@H]21 | -0.356%
Cc1ccc(CS(=O)(=O)N2CC[C@H]3[C@H]2CC(=O)N3C)cc1 | -7.33%
Cc1csc(CN2CC[C@H]3C[C@H](C)O[C@@H]3C2)n1 | 2.58%
Cc1nc(CN2C(=O)CC[C@@H]3[C@H]2CCN3C(=O)C2CCCO2)cs1 (stereo not given in full) | -9.33%
Cc1ccsc1C(=O)N1CCn2cnc(COCC3CC3)c2C1 | 6.93%
NC(=O)Cn1nc(-c2ccccc2F)ccc1=O | -7.69%
CCn1nc(C)c2nc(C(C)C)nc(N3CCCC3)c21 | -1.61%
Cc1ccccc1C(=O)N1CC[C@H](O)[C@@H](N2CCOCC2)CC1 | 5.32%

SMILES | cytotoxicity at 10 µM
CNC(=O)CCc1cc(C)nc(C2CCN(C3CCCCC3)CC2)c1 | 4.54%
COc1ccccc1C1CNCCN1C(=O)c1ccc(F)cc1 (stereo not given) | 0.57%
Nc1nccc(C2CCN(CCO)C2)n1 (stereo not given) | 0.51%
Cc1nc(Nc2ncccn2)cc(C2CCCN2C2CCOCC2)n1 (stereo not given) | -4.45%
O=C(CCS(=O)(=O)C1CCCC1)N1CCCC(n2ccnc2)C1 (stereo not given) | -0.968%
CCOC(C)c1nccn1CC(=O)Nc1cc(C)on1 (stereo not given) | -5.58%
CS(=O)(=O)NCC1Cc2ccccc2O1 (stereo not given) | 2.01%
Cn1cc(C(=O)NCCc2ccc(OC3CCCC3)cc2)ccc1=O | -2.51%
COC(CNC(=O)c1ccc[nH]1)c1cccc(Cl)c1 (stereo not given) | -0.23%
CC(C)CCC(=O)NCc1ccc(N2CCCCC2)cc1 | 7.89%
Clc1ccc(C2(NCc3noc(C4CC4)n3)CCOCC2)cc1 | -3.1%
O=C(c1cc(Cl)c2c(c1)OCO2)N1CCN(c2ncccn2)CC1 | -0.769%
Cc1cc(C)n(CC2CCCN2C(=O)c2ccc3[nH]cnc3c2)n1 (stereo not given) | 3.18%
O=C(C[S+]([O-])Cc1cccc(Cl)c1)NC1CCCC1 (stereo not given) | 0.808%
CC1(C)CN(CC(F)(F)F)CCN1CC(N)=O | 9.92%
CN(C(=O)c1ccc[nH]1)C1CC(=O)N(Cc2ccccc2)C1=O (stereo not given) | 8.02%
Cc1cc(C2CCCN(CC(=O)N3CCc4ccccc43)C2)n[nH]1 (stereo not given) | 2.01%
O=C(c1occc1CN1C(=O)Cc2ccccc21)N1CCCCCC1 | 4.52%
Cc1nn(C)c(Cl)c1C1CCCN1c1ncnc2[nH]ccc12 (stereo not given) | 10.9%
COCC(O)CN(C)C(=O)c1cccc(-c2csc(C)n2)c1 (stereo not given) | -3.04%
c1nc(N2CCN(Cc3nnnn3C3CC3)CC2)c2sccc2n1 | 24.5%
CS(=O)(=O)c1ccc(NCCC2CCCO2)c(S(C)(=O)=O)c1 (stereo not given) | -4.27%

SMILES | cytotoxicity at 10 µM
O=C(NCCNS(=O)(=O)C1CCCCC1)c1ccccc1 | -3.82%
CC(C)c1nccc([C@H]2C[C@@H]3CCN(Cc4ccco4)C[C@H]3O2)n1 | -5.25%
COC(=O)NCC(=O)N1CCCC(c2ncc[nH]2)C1 (stereo not given) | 2.42%
CCN(CC)S(=O)(=O)N1CCCC(c2nccn2Cc2cccnc2)C1 (stereo not given) | 7.07%
C=C(C)CNC(=O)C1CCC(=O)N(C2CCCC2)C1 (stereo not given) | -3.4%
CC1(c2ccccc2)CCC(=O)N(CCN2CCOCC2)C1 (stereo not given) | -8.65%
CC(C(=O)N1CCN(CCOc2ccccc2)CC1)n1cc(Cl)cn1 (stereo not given) | 10.4%
CC1(C)CC(CN2CCC3(CCC(=O)N(CCO)C3)CC2)CCO1 (stereo not given) | 18%
CCC(Nc1nc(C(C)C)nc2c1cnn2C)c1ccc(O)cc1 (stereo not given) | -51.2%
CCNC(=O)[C@@H]1C[C@@H](N)CN1C(=O)CCc1ccc(C)c(C)c1 | 2.72%
Cc1nn(CC(=O)N2CCC3(CN(C)C(=O)O3)C2)c(=O)c2ccccc12 (stereo not given) | 9.74%
CCOc1ccc(Cl)cc1C(C(=O)O)N1CCC(CO)CC1 (stereo not given) | 2.93%
Cc1cc(C(F)(F)F)nc(CCNc2nc(C)nc3c2cnn3C)n1 | 4.79%
CCn1nc(CC(C)C)cc1C(=O)NCC(F)(F)F | 21.3%
Cc1cc(-c2cncnc2)ccc1OCC(N)=O | 8.07%
CCc1nc(CC(=O)N2CCCC2c2c(C)nn(C)c2OC)cs1 (stereo not given) | -2.17%
Cc1cc(C)n(CC2CN(CC3CCCC3)CCO2)n1 (stereo not given) | -16.4%
CCn1cc(CN2CCCN(C(=O)CCc3cnn(C)c3)CC2)cn1 | 0.153%
Cc1nc2cc(O)nn2c(C)c1CCC(=O)NCCCC(C)C | -1.52%
Cc1ccc(CS(=O)(=O)CC(=O)NCCCOC(C)C)cc1 | -2.9%
COC(=O)C(NC(=O)CC(C)C)c1cc(F)ccc1F (stereo not given) | -0.481%
COc1ccccc1CC(=O)NS(=O)(=O)c1ccc(C#N)cc1 | -10.4%

SMILES | cytotoxicity at 10 µM
CC(C)c1nccn1C1CCCN(C(=O)CCCc2ccccn2)C1 (stereo not given) | -9.02%
CCOc1ccnc(N2CCN(C(=O)c3cccnc3)CC2)n1 | -5.19%
CC(C)c1noc(C(C)N2CCN(Cc3cccs3)CC2)n1 (stereo not given) | -6.18%
CNC(=O)c1ccc(C(=O)N2CCCC(n3ccnc3C)C2)cn1 (stereo not given) | -0.248%
CSc1nccn1-c1cccc(C(=O)NCCC(=O)NC(C)C)c1 | 0.153%
CCOc1cc(C)nc(N2CCN(C(=O)c3cscn3)CC2)n1 | -7.54%
CC(C)Cc1nc(CN2CCOC(Cn3cncn3)C2)no1 (stereo not given) | 2.07%
Cc1nc(CN(C)CC(c2cccs2)N2CCOCC2)no1 (stereo not given) | -2.15%
CC(C)c1nc(C2CCCN(C(=O)CCn3ccccc3=O)C2)no1 (stereo not given) | -18.4%
CN(C)CC1CN(Cc2ccc(-n3cccn3)cc2)CCO1 (stereo not given) | 4.09%
CNC(=O)CCS(=O)(=O)Cc1cc(Cl)c2c(c1)OCCO2 | -4.89%
CCCNC(=O)C1CCN(Cc2csc(CC)n2)CC1 | -10.4%
Cc1csc(N2CCCN(C(=O)c3ccoc3C)CC2)n1 | -8.45%
Cc1ccc(OCCN2CCCC(c3cc(C(N)=O)[nH]n3)C2)cc1 (stereo not given) | -9.14%
Cc1cnn(CC2CN(CC(=O)Nc3ccnn3C(C)C)CCO2)c1 (stereo not given) | -8.06%
Cc1cnn(CC2CCCN2CC(=O)NC2CCOCC2)c1 (stereo not given) | -16%
COCCOc1ncccc1C(=O)N1CCCC1Cn1cc(C)cn1 (stereo not given) | -2.95%
Cc1cnn(CC2CCCCN2C(=O)c2cccnc2N(C)C)c1 (stereo not given) | -7.37%
CC(=O)NC1CCCN(C(=O)NCCOc2ccc3c(c2)OCO3)C1 (stereo not given) | -31%
CC(C)c1cc(C(=O)N2CCCC(n3cncn3)C2)n[nH]1 (stereo not given) | -11.9%
O=C(CCc1c(F)cccc1F)N1CCCCC1Cn1cccn1 (stereo not given) | -11.1%
CCn1cnnc1CNC(=O)N1CCN(CC(C)C)CC1 | 9.18%

SMILES | cytotoxicity at 10 µM
CCOc1ncccc1C(=O)N(C)C1CCN(c2ccccn2)CC1 | -18.7%
Cc1ccoc1C(=O)N1CCCN(Cc2cnn(C)c2)CC1 | -11.1%
CCn1cc(CN2CCCN(C(=O)c3c(C)oc(C)c3C)CC2)cn1 | -8.89%
CCC(O)CN1CCN(C(=O)Cc2nc(-c3ccco3)oc2C)CC1 (stereo not given) | -2.94%
CC(=O)N1CCN(Cn2nc(-c3ccc(F)cc3)oc2=O)CC1 | -3.89%
Cc1cc2n(n1)CC(CNCc1cnn(-c3ccccc3)c1)CN2 (stereo not given) | -9.01%
CCN(C(=O)CS(=O)(=O)Cc1cc(Cl)c2c(c1)OCCCO2)C1CC1 | 0.787%
CC(=O)N1CCCN(C(=O)c2ccn(-c3cccc(Cl)c3)n2)CC1 | -1.37%
CCc1nc(C)c(C(=O)NCCN2CCC(C)CC2)s1 | -5.6%
Cc1ccc(CN(CCCN(C)C)Cc2cnc(N(C)C)nc2)o1 | 2.26%
Cc1ccc(CN(CCN(C)C)Cc2ccnn2C2CCCCO2)o1 (stereo not given) | 0.267%
Cc1cccc(CN2CCC(c3csc4nccn34)CC2)n1 | 1.54%
COCC1CN(Cc2cc(C)on2)Cc2cn(CC3CCCC3)nc21 (stereo not given) | 6.4%
O=C(c1ccncc1)N1CCN2C[C@H](Oc3cccc(F)c3)C[C@H]2C1 | 8.28%
O=C(Cc1ccccn1)N1CCC2(CC1)CN(CC1CC1)C(=O)CO2 | 7.43%
O=C(NCCCO)c1cc(-c2cc[nH]n2)n2ccccc12 | 14.3%
O=C([C@@H]1C[C@@H]2CCN(Cc3ccccn3)C[C@H]2O1)N1CCCO1 | 2.29%
Cc1nc(CN2CCc3ncnc(-c4ccc(F)cc4)c3CC2)cs1 | 4.89%
CC(C)N1CCC2(CCN(C(=O)c3cccnc3)CC2)C1 | 5.27%
O=C(c1ccccc1F)N1C[C@H]2CCC[C@@]2(COCc2ccncc2)C1 | 7.4%
Cc1cnc(N2CCc3ncnc(N4CCN(C)CC4)c3CC2)nc1 | -1.73%
O=C(NCc1ccccc1)N1C[C@@H]2C[C@H](C(=O)N3CCCC3)[C@H](C1)O2 | 8.46%
